From PubChem
Sampled rows, rich in hits. Any-hit rate of the full collection: about 3.4%.
AHR act = AHR activators, primary screen, cell-based, luminescence, luciferase reporter, human. Aryl hydrocarbon receptor (Homo sapiens), P35869. AHR-responsive luciferase reporter cells. activation, % at 5 µM. 320,000 compounds, 2.5% hits; in the data active means activation above about 47%;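 further: 0% = vehicle wells and 100% = reference agonist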
PolyA inh = polyadenylation inhibitors in yeast reporter cells, primary screen, luminescence, S. cerevisiae; S. cerevisiae SKY197-pL101 polyadenylation reporter, beta-gal luminescence; efflux-impaired pdr1/pdr3 knockout yeast; score 100 = 6 SD above DMSO; activity score, % at 12 µM; 300,000 compounds, 0.02% hits; AID 1875, 2009;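 active means lowest replicate activity score at least 50, where 100 means six control SD above control mean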;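 further: yeast exposed to compound for 9 h at 30 °C; higher score means more reporter readthrough which indicates perturbed polyadenylation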
APOBEC3A inh = APOBEC3A ssDNA deaminase inhibitors, primary screen, selectivity assay for APOBEC3G inhibitor project, biochemical, FAM/TAMRA oligo cleavage fluorescence. DNA dC->dU-editing enzyme APOBEC-3A (Homo sapiens), P31941. recombinant A3A, FAM/TAMRA ssDNA deamination fluorescence. inhibition, % at 20 µM. 330,000 compounds, 0.41% hits;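 active means at least 40% inhibition at 20 µM here, with at most 30% in a related deaminase screen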;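 further: plate controls were A3A with DMSO for no effect and wells lacking A3A enzyme for full effect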
Target sequence (P31941 whole entry, looked up): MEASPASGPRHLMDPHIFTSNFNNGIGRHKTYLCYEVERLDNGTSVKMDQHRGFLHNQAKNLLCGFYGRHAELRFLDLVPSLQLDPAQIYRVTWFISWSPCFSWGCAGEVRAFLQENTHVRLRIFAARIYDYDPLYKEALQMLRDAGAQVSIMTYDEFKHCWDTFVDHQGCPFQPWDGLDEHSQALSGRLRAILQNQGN
UCH37 DUB inh = inhibitors of human UCH37 deubiquitinase, primary screen, biochemical, Ub-AMC cleavage, fluorescence. 330,000 compounds, 0.33% hits. Ubiquitin carboxyl-terminal hydrolase isozyme L5 (Homo sapiens), Q9Y5K5. purified proteasome/UCH37. inhibition, % (test concentration not listed);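 active means mean inhibition over replicate wells above about 20%, limit read from the data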;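 further: 0% = compound-free wells with enzyme and 100% = wells lacking proteasome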
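Schedule: 30 min plus 25 min, room temperature / Material: human UCH37 within purified proteasomes / Technique: AMC fluorescence intensity at 355/460 nm / Buffer or medium: pH 7.4 Tris-HCl (50 mM) with ovalbumin, ATP-MgCl2, DTT / Controls: wells without proteasome as full block, compound-free enzyme plus substrate as uninhibited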
APOBEC3G inh = APOBEC3G DNA deaminase inhibitors, primary screen, biochemical, fluorescence, single-stranded DNA substrate, uHTS | AID 493012, 2011 | DNA dC->dU-editing enzyme APOBEC-3G (Homo sapiens), Q9HC16 | inhibition, % at 20 µM | recombinant A3G, ssDNA deamination FAM/TAMRA fluorescence | 330,000 compounds, 0.28% hits;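 active means inhibition of at least 40% at 20 µM, with no more than 30% in the related APOBEC3A deaminase screen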;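 further: plate controls were DMSO wells with A3G for no effect and wells lacking A3G enzyme for full effect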
Target sequence (Q9HC16 whole entry, looked up): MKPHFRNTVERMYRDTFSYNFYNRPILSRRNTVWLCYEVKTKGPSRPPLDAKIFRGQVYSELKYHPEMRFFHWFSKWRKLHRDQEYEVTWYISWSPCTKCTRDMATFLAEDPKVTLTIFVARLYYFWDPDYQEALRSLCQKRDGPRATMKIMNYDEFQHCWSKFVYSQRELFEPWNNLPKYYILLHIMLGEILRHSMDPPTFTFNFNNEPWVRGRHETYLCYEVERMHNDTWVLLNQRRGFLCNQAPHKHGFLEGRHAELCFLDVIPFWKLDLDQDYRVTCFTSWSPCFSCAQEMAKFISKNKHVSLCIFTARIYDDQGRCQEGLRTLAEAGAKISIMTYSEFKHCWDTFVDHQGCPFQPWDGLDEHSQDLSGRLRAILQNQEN
Arr AP2 block = inhibitors of beta-arrestin/AP2 binding, primary screen, biochemical, GPCR trafficking, flow cytometry | beta-arrestin 1 C-terminal peptide binding to AP2 beta2-adaptin appendage (human) | FITC-arrestin peptide / GST-AP2 beads; AP2 beta2 appendage carries R879A mutation | inhibition, % at 10 µM | 340,000 compounds, 0.31% hits;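 active means inhibition above a set limit, near 3 SD of compounds lacking own fluorescence, cut at about 54% in these data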;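 further: plate controls were DMSO wells for no effect and 5 µM unlabelled arrestin peptide for full effect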
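test system = AP2 appendage R879A on GSH beads | buffer or medium = PBS plus Tween 20 (0.05%) and BSA (0.1%) | incubation = 12 min plus 1 h, RT | detection = bead flow cytometry, FITC channel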
AHR act cf = AHR activators, confirmation, cell-based, luminescence, luciferase reporter, human | shares compounds with AHR act | human cells, AHR-responsive luciferase reporter | activation, % at 9 µM | 2,300 compounds, 87% hits | AID 2845, 2010; in the data active means activation above about 49%;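 further: HepG2 hepatoma cells carrying a DRE-driven firefly luciferase reporter; 0% = vehicle wells and 100% = reference agonist wells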
PXR act counter = human PXR activators, counter-screen for AHR activator project, cell-based, luciferase luminescence; shares compounds with AHR act; cell-based PXR reporter; activation, % at 11.6 µM; 2,300 compounds, 88% hits; in the data active means activation above about 11%;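 further: human hepatoma DPX-2 cells expressing full-length human PXR; 0% = DMSO and 100% = reference agonist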
* marks the source's active call; other numbers are inactive results; i = inactive; / = not tested or not shown.

SMILES | AHR act | PolyA inh | APOBEC3A inh | UCH37 DUB inh | APOBEC3G inh | Arr AP2 block | AHR act cf | PXR act counter
CCOc1ccc(-c2c(C(=O)NN=Cc3cccc(Br)c3)nnn2-c2nonc2N)cc1 | / | / | / | 4 | / | / | / | /
COCc1c(C#N)c(NCc2cc(OC)c(OC)c(OC)c2)nc(C)c1[N+](=O)[O-] | 1 | -1 | -3 | 4 | -7 | -17 | / | /
Clc1ccc(Nc2nc(-c3cccnc3)cs2)cc1 | 45 | 21 | 1 | 1 | 1 | 30 | / | /
Cc1ccc(-c2cn(-c3ccccc3)c(=S)[nH]2)cc1C | 81* | -1 | -2 | 1 | -4 | -10 | 12 | 38*
CCCCNc1c(-c2ccc(OC)c(Sc3ccc(OC)cc3)c2)nc2cnccn12 | 15 | / | -1 | -69 | -5 | 21 | / | /
Nc1ccc2nc(C(F)(F)F)[nH]c2c1 | 14 | 2 | -1 | 1 | -4 | 18 | / | /
COc1cc(Cl)ccc1OCc1cc(C(=O)NCC(C)(C)N2CCOCC2)no1 | / | 2 | -1 | 0 | -1 | -5 | / | /
c1ccc(-c2csc(Nc3ccccn3)n2)cc1 | 139* | 0 | -2 | 2 | -3 | 34 | 131* | 16*
N#Cc1c(-c2ccccc2)c(C#N)c2nc3ccccc3n2c1N | 27 | -2 | -4 | -9 | -9 | 17 | / | /
O=[N+]([O-])c1ccc(O)c(C=NNC(=S)Nc2ccc(Cl)cc2Cl)c1 | / | / | / | 2 | / | / | / | /
COc1ccc(C=NNc2nc(=O)[nH]nc2C)cc1OC | / | / | / | 17 | / | / | / | /
CCn1c(C)csc1=NC(=O)c1ccccc1O | 93* | -18 | -2 | -11 | -5 | 23 | 95* | 15*
Cc1ccc(-n2ncc(C#N)c2N=CN2CCCCCC2)cc1 | / | / | / | 1 | / | / | / | /
Cc1cc(NC(=O)c2oc3ccccc3c2C)ccc1-n1cnnn1 | 99* | -4 | -4 | -5 | -4 | -5 | 100* | 14*
O=C(NN=Cc1ccc(O)c([N+](=O)[O-])c1)C1CC1(c1ccccc1)c1ccccc1 (stereo not drawn) | / | / | / | 9 | / | / | / | /
Cc1ccc(S(=O)(=O)NN=Cc2cn(C)nc2C)cc1 | / | / | / | 2 | / | / | / | /
CCc1nc(SCCO)c2oc3ccccc3c2n1 | 11 | -23 | 2 | 4 | -5 | 7 | / | /
O=c1cc(-c2ccccc2)[nH]c2cc(Cl)ccc12 | 96* | -14 | -7 | -1 | -4 | 27 | 64* | 23*
CC(=O)Nc1ccc(/C=C/c2nc(-c3ccccc3O)n[nH]2)cc1 | 81* | -6 | 2 | / | -3 | 31 | 104* | 7
COc1ccc(C=NNS(=O)(=O)c2ccc(C)cc2)cc1 | / | / | / | 3 | / | / | / | /
COc1ccccc1C(=O)Nc1ccc2c(c1)OCO2 | 146* | 2 | 5 | 5 | 2 | 4 | 147* | 53*
CCCCN1/C(=C/c2cccc[n+]2C)Sc2cc(NC(C)=O)ccc21 | 1 | 17 | 80 | 5 | 32 | -22 | / | /
Cc1ccc(-n2c(SCC(=O)NN=C/C=C/c3ccccc3[N+](=O)[O-])nc3ccccc3c2=O)cc1 | / | / | / | 0 | / | / | / | /
Cc1cc(=O)[nH]c(N/N=C/c2ccc(Br)s2)n1 | 81* | 0 | 1 | / | -3 | 1 | 66* | /
Cn1c(N)c(C(=O)Nc2ccccc2F)sc1=S | 115* | -13 | -4 | 11 | -3 | 28 | 105* | /
SMILES | AHR act | PolyA inh | APOBEC3A inh | UCH37 DUB inh | APOBEC3G inh | Arr AP2 block | AHR act cf | PXR act counter
O=C(Nc1cc(Cl)cc(Cl)c1)c1cccc(OC(F)F)c1 | 81* | -10 | 4 | 0 | -5 | 19 | 94* | 44*
COc1ccccc1NC(=O)c1ccc(SCC(=O)NCc2ccccc2Cl)c([N+](=O)[O-])c1 | 99* | 6 | -1 | 2 | -9 | 11 | 120* | 135*
N#Cc1c(N=Cc2cccs2)sc2c1CCC2 | / | / | / | 4 | / | / | / | /
OC1(C#Cc2c(-c3ccsc3)oc3ccc(N4CCOCC4)cc23)CCCCC1 | 111* | 7 | -3 | -37 | -15 | -1 | 120* | 80*
C=CCNc1nc(N)c([N+](=O)[O-])c(Nc2ccccc2OC)n1 | 116* | -42 | -3 | 2 | -7 | -7 | 123* | 21*
CCCCc1cc2c(c(NC(C)=O)n1)c(=O)oc1ccccc12 | 94* | -21 | -3 | -49 | -6 | / | 99* | /
COc1ccc(NC(=O)c2ccc(Cl)nc2)cc1S(=O)(=O)N1CCCCC1 | 121* | -6 | -3 | 5 | -5 | 6 | 85* | 63*
COc1ccc2nc(C)cc(N/N=C/c3ccccc3)c2c1 | 142* | / | 2 | / | -7 | 26 | 96* | 2
C=CCc1c(C)nc(SC)nc1Nc1ccccc1 | 104* | -17 | -9 | 1 | -8 | 25 | 58* | 105*
COc1ccc(OC)c(C(=O)NN=Cc2ccccn2)c1 | / | / | / | 5 | / | / | / | /
O=C1CC(c2ccccc2)CC(O)=C1C=Nc1ccc(O)cc1 (stereo not drawn) | 83* | 14 | 0 | 4 | -3 | -31 | 67* | 14*
Cc1nnc(C)n1N=Cc1ccc(-c2ccccc2)cc1 | / | / | / | 5 | / | / | / | /
N#C/C(=C(/O)CCl)c1nc2ccccc2[nH]1 | 23 | 2 | -1 | / | -7 | 6 | / | /
COc1ccc(/C=N/Nc2nncn2N)cc1Br | 88* | 2 | -6 | / | 6 | 8 | 41 | 12*
O=C(NCc1ccc(Cl)cc1)C1CCN(c2cnccn2)CC1 | 4 | 14 | 1 | -3 | -8 | -7 | / | /
O=c1[nH]c2ccc(NC(=S)Nc3ccc(Cl)cc3Cl)cc2[nH]1 | -2 | 16 | 0 | 5 | -9 | 4 | / | /
CCOc1ccc(NC(=O)CN(C)C(=O)c2ccc(NC3CC3)c([N+](=O)[O-])c2)cc1OCC | 8 | -1 | -5 | 2 | -10 | -4 | / | /
O=C(Nc1ccon1)Nc1cc(Cl)ccc1Cl | 122* | 6 | -2 | 5 | -9 | 21 | 101* | 11*
COCCNC(=O)c1cccc(OC2CCN(Cc3ccc(C(=O)OC)cc3)CC2)c1 | -1 | 2 | -3 | 2 | -11 | 1 | / | /
OCC1OC(Oc2c[nH]c3ccccc23)C(O)C(O)C1O (stereo not drawn) | 84* | -3 | 0 | -1 | -2 | 7 | 26 | 8
